Measured values collected from several papers.
Protocols differ between the studies behind these lines.
RET V804L: Proto-oncogene tyrosine-protein kinase receptor Ret (RET, Homo sapiens, UniProt P07949, V804L)
RET: Proto-oncogene tyrosine-protein kinase receptor Ret (RET, Homo sapiens, UniProt P07949)
RET M918T: Proto-oncogene tyrosine-protein kinase receptor Ret (RET, Homo sapiens, UniProt P07949, M918T)
RET V804M: Proto-oncogene tyrosine-protein kinase receptor Ret (RET, Homo sapiens, UniProt P07949, V804M)

COc1ncc2cc3ccccc3nc2c1C#N — remaining binding (RET V804L; cell-free assay, competition with immobilised ligand; 5 µM): 94%
C=CC(=O)N1CCC(C(=O)NCC(=O)N2CCN(c3nc(-c4cnc(N)nc4C(F)F)nc(N4CCOCC4)n3)CC2)CC1 — remaining binding (RET; binding, competition with immobilised ligand; 1 µM): 94%
CO[C@@H](C)c1c(Nc2ccc([C@@H](N(C)C(=O)C3CCS(=O)(=O)CC3)C(F)(F)F)cc2)cnc2cc(Cl)nn12 — remaining binding (RET; cell-free assay, competition with immobilised ligand; 1 µM): 91%
F[C@@H]1CCN(c2nccc(-c3cnn4ncccc34)n2)C1 — remaining binding (RET M918T; binding; 1 µM): 100%
CN1CCN(c2ccc(Nc3nccc(-c4cccc([N+](=O)[O-])c4)n3)cc2C(F)(F)F)CC1 — remaining binding (RET V804L; binding; 10 µM): 41%
CN(c1nccc(-c2cnn3ncccc23)n1)C1CC1 — remaining binding (RET; binding; 1 µM): 84%
N#CC1(c2ccccn2)CCN(Cc2cc(C(=O)N3CCCC3)c(=O)n3ccccc23)CC1 — remaining binding (RET M918T; cell-free assay, competition with immobilised ligand; 1 µM): 88%
COc1cnc(Nc2cccc(S(N)(=O)=O)c2)nc1N1CCN(c2ccccc2)C(=O)C1 — remaining binding (RET V804M; binding, competition with immobilised ligand; 1 µM): 77%
O=C(c1ccc(Nc2ncc(Cl)c(-c3ccc(Cl)s3)n2)cc1)N1CCC(N2CCCC2)CC1 — remaining binding (RET; binding, competition with immobilised ligand; 1 µM): 15%
Nc1ncc2c(n1)-c1c([nH]c3ccc(C#CC4CC4)cc13)CCCC2 — remaining binding (RET V804M; binding, competition with immobilised ligand; 1 µM): 100%
O=C(Nc1c[nH]nc1C(=O)NC1CCNCC1)c1cc(F)cc(F)c1 — remaining binding (RET M918T; binding, competition with immobilised ligand; 1 µM): 100%
O=C(N[C@H]1CCCCC/C=C\C2C[C@@]2(C(=O)O)NC(=O)[C@@H]2C[C@@H](Oc3ccncc3)CN2C1=O)OC1CCCC1 (stereo partly drawn) — remaining binding (RET V804M; binding, competition with immobilised ligand; 1 µM): 100%
CN(C)c1nccc(-c2cnn3ncccc23)n1 — remaining binding (RET V804M; binding; 1 µM): 100%
CS(=O)(=O)NCC[C@H](NC(=O)c1cncc2c1cnn2-c1ccc(F)cc1)c1ccnc(S(C)(=O)=O)c1 — remaining binding (RET; cell-free assay, competition with immobilised ligand; 1 µM): 91%
O=C(NCCCN1CCOCC1)c1ccc(Nc2nccc(-c3cc4ccccc4s3)n2)cc1 — remaining binding (RET V804L; binding, competition with immobilised ligand; 1 µM): 100%
CNC(=O)[C@@H]1CC[C@@H](n2c(-c3ccc4cnccc4c3)nc3ccc(C(=O)NCc4cccc(C(N)=O)c4)cc32)C1 — remaining binding (RET; binding, competition with immobilised ligand; 1 µM): 96%
O=C(NCC1CCOCC1)c1n[nH]cc1NC(=O)c1c(F)cccc1F — remaining binding (RET; binding, competition with immobilised ligand; 1 µM): 98%
c1cncc(-c2cccc(Nc3nccc(NC4CCCCC4)n3)c2)c1 — remaining binding (RET V804L; binding, competition with immobilised ligand; 10 µM): 10%
COc1cc(-c2cn(C3CCc4ccccc4N(CC(F)(F)F)C3=O)nn2)ccc1-n1ccc(C)n1 (stereo not drawn) — remaining binding (RET M918T; cell-free assay, competition with immobilised ligand; 1 µM): 100%
C[C@@H]1CCN(c2nccc(-c3cnn4ncccc34)n2)C1 — remaining binding (RET; binding; 1 µM): 70%
O=C(c1ccc(Nc2nccc(-c3cc4ccccc4s3)n2)cc1)N1CCC(N2CCCC2)CC1 — remaining binding (RET; binding, competition with immobilised ligand; 1 µM): 85%
CC(C)CC(=O)N1CCc2nc(-c3ccc(Br)cc3)nc(N(C)Cc3ccccc3)c2C1 — remaining binding (RET V804M; cell-free assay, competition with immobilised ligand; 0.1 µM): 82%
O=C(NCCCN1CCOCC1)c1ccc(Nc2ncc(Cl)c(-c3ccc(Cl)s3)n2)cc1 — remaining binding (RET M918T; binding, competition with immobilised ligand; 1 µM): 15%
CCN1CCN(Cc2ccc(C(=O)Nc3ccc(C)c(Oc4ccc5c(c4)CC(=O)N5)c3)cc2C(F)(F)F)CC1 — remaining binding (RET V804L; binding, competition with immobilised ligand; 1 µM): 99%
CC1CCCN1c1nccc(-c2cnn3ncccc23)n1 (stereo not drawn) — remaining binding (RET V804M; binding; 1 µM): 100%
C[C@@H]1CN(c2cc(-c3nn(C)c4ccc(OC5(C)CC5)cc34)ncn2)C[C@H](C)O1 — remaining binding (RET V804L; cell-free assay, competition with immobilised ligand; 1 µM): 72%
CN1CCN(c2ccc(Nc3nccc(-c4ccccc4)n3)cc2C(F)(F)F)CC1 — remaining binding (RET V804M; binding; 10 µM): 48%
CCCCN(CCCC)C(=O)CN1C[C@@H](c2cc(OC)c3c(c2)OCO3)[C@H](C(=O)O)[C@H]1CC(C)(C)CCC — remaining binding (RET V804L; cell-free assay, competition with immobilised ligand; 1 µM): 100%
Cc1cnc(Nc2ccc(C(=O)N3CCC(N4CCCC4)CC3)cc2)nc1-c1cc2ccccc2s1 — remaining binding (RET V804L; binding, competition with immobilised ligand; 1 µM): 11%
C[C@@H](c1ccc(-n2cnc3c(N)ncnc32)cc1)N1CCc2nn(C)c(Cc3ccccc3)c2C1=O — remaining binding (RET; binding, competition with immobilised ligand; 0.1 µM): 81%
N[C@@H]1CCN(c2nccc(-c3cnn4ncccc34)n2)C1 — remaining binding (RET V804L; binding; 1 µM): 94%
COc1cnc(Nc2cccc(S(N)(=O)=O)c2)nc1N1CCN(c2ccccc2)CC1 — remaining binding (RET; binding, competition with immobilised ligand; 1 µM): 64%
O=C(c1ccc(Nc2ncc(Cl)c(-c3cc4ccccc4s3)n2)cc1)N1CCC(N2CCCC2)CC1 — remaining binding (RET; binding, competition with immobilised ligand; 1 µM): 25%
